Columns and labels:
Type in all cases: binding
Cu = conditions: SWV, n = 3
In short: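 Au slides were cleaned by sonication in 20 wt% ethanolamine at about 50 °C, then dipped briefly in piranha. Probe 1 (2.5 μM) with 5 mM TCEP in 10 mM PBS pH 7.4 was assembled at 4 °C for 16 h, then backfilled with 1 mM 9-mercaptononanol for 3 h at RT. Cu was loaded with 10 μM CuCl2 for 30 min at RT. Cathepsin B was in 25 mM MES pH 5.0 and incubated at 37 °C. SWV was run in N2-purged 10 mM PBS pH 7.4 (SCE, Pt counter), with at least three independent repeats.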

TGF = experiment: ITC of probe 2 with TGF; conditions: 25 °C
In short: (§1)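 MicroCal ITC200 titrations at 25 °C: 38 consecutive injections at intervals of at least 120 s. All solutions were degassed beforehand. Heats of dilution, measured by titrating beyond saturation, were subtracted from each data set.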

[1] = ITC of probe 2 with the label; conditions: 25 °C, 10 mM PBS pH 7.4, 0.5 mM probe 2 into 0.05 mM label
In short: as §1

ITC with heparin = conditions: 25 °C, 10 mM PBS pH 7.4
In short: as §1

Substance: 11-Mercaptoundecanoic acid (MUA)K-DAHKI-(ARKKAAKA)3VLVLVLVL [probe 1]
- Binding with Cu II ion (Cu; surface immobilized probe 1, after cleavage by target enzyme (33 nM)): completely abolish the binding
- Binding with Cu II ion (Cu; surface immobilized probe 1, before enzyme cleavage): relatively strong binding

Substance: (MUA)K–FSHF-(ARKKAAKA)3VLVLVLVL [probe 2]
- Binding to target TGF (TGF; 10 mM PBS pH 7.4, 0.5 mM probe 2 into 0.05 mM TGF): bind strongly
- Binding with target TGF relative to label (TGF; 10 mM PBS pH 7.4, comparison with label): stronger
- Binding to label [1]: bind strongly

Substance: TGF beta 1: transforming growth factor-beta 1, from R&D system
- Interaction with heparin (ITC with heparin): weak interactions with heparin

Reference: publication PMC9380907 (Analytica Chimica Acta, 2022)
